In ChEMBL document CHEMBL4043093, “2-Oxo-3, 4-dihydropyrimido[4, 5-d]pyrimidinyl derivatives as new irreversible pan fibroblast growth factor receptor (FGFR) inhibitors” (Eur J Med Chem, 2017):

What was measured:
[1] = biological target: Mitogen-activated protein kinase kinase kinase kinase 2 (Homo sapiens) (UniProt Q12851); experiment: Inhibition of wild-type human partial length MAP4K2 (M1 to G318 residues) expressed in HEK293 cells assessed as residual activity at 1000 nM after 30 mins by Kinomescan method relative to control; assay type: cell-based
[2] = biological target: Serine/threonine-protein kinase Nek6 (Homo sapiens) (UniProt Q9HC98); experiment: Inhibition of wild-type human full length NEK6 (M8 to T313 residues) expressed in Escherichia coli BL21 assessed as residual activity at 1000 nM after 30 mins by Kinomescan method relative to control
Chain of Serine/threonine-protein kinase Nek6 (Homo sapiens) (Q9HC98 whole entry, the tested form may be a part): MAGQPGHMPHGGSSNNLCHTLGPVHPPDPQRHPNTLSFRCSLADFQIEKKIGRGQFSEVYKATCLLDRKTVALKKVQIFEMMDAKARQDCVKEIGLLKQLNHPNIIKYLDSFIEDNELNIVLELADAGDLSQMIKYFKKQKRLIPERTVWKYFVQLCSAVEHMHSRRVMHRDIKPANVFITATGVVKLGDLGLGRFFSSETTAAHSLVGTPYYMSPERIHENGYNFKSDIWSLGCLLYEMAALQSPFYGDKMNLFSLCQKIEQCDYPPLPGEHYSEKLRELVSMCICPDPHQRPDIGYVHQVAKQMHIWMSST
Procedure, shortened: (§1)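 Single-concentration screen at 1 µM across a 456-kinase KINOMEscan panel. The read-out is Percent Control for each kinase.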

[3] = biological target: Serine/threonine-protein kinase SIK2 (Homo sapiens) (UniProt Q9H0K1); experiment: Inhibition of wild-type human full length SIK2 (M1 to N926 residues) expressed in Escherichia coli BL21 assessed as residual activity at 1000 nM after 30 mins by Kinomescan method relative to control
[4] = biological target: Aurora kinase C (Homo sapiens) (UniProt Q9UQB9); experiment: Inhibition of wild-type human full length AURKC (M1 to S275 residues) expressed in Escherichia coli BL21 assessed as residual activity at 1000 nM after 30 mins by Kinomescan method relative to control
Procedure, shortened: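 Single-point screen at a fixed 1 µM, run within a 456-kinase DiscoveRx KINOMEscan panel. Each kinase's read-out is Percent Control, i.e. signal relative to a control without compound. Hits were scored by a Percent Control < 35 cut-off, and an S(35) selectivity score was calculated across the non-mutant kinases.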

[5] = biological target: Receptor-type tyrosine-protein kinase FLT3 (Homo sapiens) (UniProt P36888); experiment: Inhibition of wild-type human partial length FLT3 (V592 to Y969 residues) expressed in Escherichia coli BL21 assessed as residual activity at 1000 nM after 30 mins by Kinomescan method relative to control
[6] = Antiproliferative activity against human FGFR2-amplified SUM52 cells after 5 days by SRB assay; details: SUM52, 120 h
[7] = biological target: Calcium/calmodulin-dependent protein kinase type 1D (Homo sapiens) (UniProt Q8IU85); experiment: Inhibition of wild-type human partial length CAMK1D (M1 to K299 residues) expressed in Escherichia coli BL21 assessed as residual activity at 1000 nM after 30 mins by Kinomescan method relative to control
[8] = tested on: eIF-2-alpha kinase GCN2 (Homo sapiens), Q9P2K8 [S808G]; experiment: Inhibition of wild-type human partial length GCN2 kinase domain 2 (R585 to T1018 residues) S808G mutant expressed in Escherichia coli BL21 assessed as residual activity at 1000 nM after 30 mins by Kinomescan method relative to control
[9] = biological target: Mitogen-activated protein kinase kinase kinase 5 (Homo sapiens) (UniProt Q99683); experiment: Inhibition of wild-type human partial length ASK1 (E648 to S964 residues) expressed in Escherichia coli BL21 assessed as residual activity at 1000 nM after 30 mins by Kinomescan method relative to control
[10] = biological target: Tyrosine-protein kinase Lck (Homo sapiens) (UniProt P06239); experiment: Inhibition of wild-type human partial length LCK (R207 to P509 residues) expressed in Escherichia coli BL21 assessed as residual activity at 1000 nM after 30 mins by Kinomescan method relative to control
Chain of Tyrosine-protein kinase Lck (Homo sapiens) (P06239 2-509 limits assumed): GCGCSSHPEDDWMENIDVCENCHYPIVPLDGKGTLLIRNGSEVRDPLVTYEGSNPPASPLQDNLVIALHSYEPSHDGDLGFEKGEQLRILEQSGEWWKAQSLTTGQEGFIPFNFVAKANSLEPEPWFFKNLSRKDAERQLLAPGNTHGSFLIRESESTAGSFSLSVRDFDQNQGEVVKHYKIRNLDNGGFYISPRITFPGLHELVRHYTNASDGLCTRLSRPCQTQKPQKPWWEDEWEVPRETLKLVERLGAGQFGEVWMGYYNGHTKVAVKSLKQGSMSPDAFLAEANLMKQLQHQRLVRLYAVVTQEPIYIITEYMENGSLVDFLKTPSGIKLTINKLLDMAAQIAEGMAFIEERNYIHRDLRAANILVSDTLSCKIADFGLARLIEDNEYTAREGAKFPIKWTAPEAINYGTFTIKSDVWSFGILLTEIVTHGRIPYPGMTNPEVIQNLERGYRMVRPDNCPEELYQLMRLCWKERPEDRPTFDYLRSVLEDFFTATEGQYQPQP

[11] = biological target: High affinity nerve growth factor receptor (Homo sapiens) (UniProt P04629); experiment: Inhibition of wild-type human partial length TRKA (G475 to G790 residues) expressed in HEK293 cells assessed as residual activity at 1000 nM after 30 mins by Kinomescan method relative to control; assay type: cell-based
[12] = biological target: Serine/threonine-protein kinase 17B (Homo sapiens) (UniProt O94768); experiment: Inhibition of wild-type human full length DRAK2 (M1 to C372 residues) expressed in Escherichia coli BL21 assessed as residual activity at 1000 nM after 30 mins by Kinomescan method relative to control; procedure, shortened: as §1
[13] = biological target: Cyclin-dependent kinase 8 (Homo sapiens) (UniProt P49336); experiment: Inhibition of wild-type human partial length CDK8 (M1 to T360 residues) expressed in Escherichia coli BL21 assessed as residual activity at 1000 nM after 30 mins by Kinomescan method relative to control
[14] = biological target: Serine/threonine-protein kinase WNK1 (Homo sapiens) (UniProt Q9H4A3); experiment: Inhibition of wild-type human partial length WNK1 (Q194 to A490 residues) expressed in HEK293 cells assessed as residual activity at 1000 nM after 30 mins by Kinomescan method relative to control; assay type: cell-based
Chain of Serine/threonine-protein kinase WNK1 (Homo sapiens) (Q9H4A3 whole entry, looked up, the tested form may be a part): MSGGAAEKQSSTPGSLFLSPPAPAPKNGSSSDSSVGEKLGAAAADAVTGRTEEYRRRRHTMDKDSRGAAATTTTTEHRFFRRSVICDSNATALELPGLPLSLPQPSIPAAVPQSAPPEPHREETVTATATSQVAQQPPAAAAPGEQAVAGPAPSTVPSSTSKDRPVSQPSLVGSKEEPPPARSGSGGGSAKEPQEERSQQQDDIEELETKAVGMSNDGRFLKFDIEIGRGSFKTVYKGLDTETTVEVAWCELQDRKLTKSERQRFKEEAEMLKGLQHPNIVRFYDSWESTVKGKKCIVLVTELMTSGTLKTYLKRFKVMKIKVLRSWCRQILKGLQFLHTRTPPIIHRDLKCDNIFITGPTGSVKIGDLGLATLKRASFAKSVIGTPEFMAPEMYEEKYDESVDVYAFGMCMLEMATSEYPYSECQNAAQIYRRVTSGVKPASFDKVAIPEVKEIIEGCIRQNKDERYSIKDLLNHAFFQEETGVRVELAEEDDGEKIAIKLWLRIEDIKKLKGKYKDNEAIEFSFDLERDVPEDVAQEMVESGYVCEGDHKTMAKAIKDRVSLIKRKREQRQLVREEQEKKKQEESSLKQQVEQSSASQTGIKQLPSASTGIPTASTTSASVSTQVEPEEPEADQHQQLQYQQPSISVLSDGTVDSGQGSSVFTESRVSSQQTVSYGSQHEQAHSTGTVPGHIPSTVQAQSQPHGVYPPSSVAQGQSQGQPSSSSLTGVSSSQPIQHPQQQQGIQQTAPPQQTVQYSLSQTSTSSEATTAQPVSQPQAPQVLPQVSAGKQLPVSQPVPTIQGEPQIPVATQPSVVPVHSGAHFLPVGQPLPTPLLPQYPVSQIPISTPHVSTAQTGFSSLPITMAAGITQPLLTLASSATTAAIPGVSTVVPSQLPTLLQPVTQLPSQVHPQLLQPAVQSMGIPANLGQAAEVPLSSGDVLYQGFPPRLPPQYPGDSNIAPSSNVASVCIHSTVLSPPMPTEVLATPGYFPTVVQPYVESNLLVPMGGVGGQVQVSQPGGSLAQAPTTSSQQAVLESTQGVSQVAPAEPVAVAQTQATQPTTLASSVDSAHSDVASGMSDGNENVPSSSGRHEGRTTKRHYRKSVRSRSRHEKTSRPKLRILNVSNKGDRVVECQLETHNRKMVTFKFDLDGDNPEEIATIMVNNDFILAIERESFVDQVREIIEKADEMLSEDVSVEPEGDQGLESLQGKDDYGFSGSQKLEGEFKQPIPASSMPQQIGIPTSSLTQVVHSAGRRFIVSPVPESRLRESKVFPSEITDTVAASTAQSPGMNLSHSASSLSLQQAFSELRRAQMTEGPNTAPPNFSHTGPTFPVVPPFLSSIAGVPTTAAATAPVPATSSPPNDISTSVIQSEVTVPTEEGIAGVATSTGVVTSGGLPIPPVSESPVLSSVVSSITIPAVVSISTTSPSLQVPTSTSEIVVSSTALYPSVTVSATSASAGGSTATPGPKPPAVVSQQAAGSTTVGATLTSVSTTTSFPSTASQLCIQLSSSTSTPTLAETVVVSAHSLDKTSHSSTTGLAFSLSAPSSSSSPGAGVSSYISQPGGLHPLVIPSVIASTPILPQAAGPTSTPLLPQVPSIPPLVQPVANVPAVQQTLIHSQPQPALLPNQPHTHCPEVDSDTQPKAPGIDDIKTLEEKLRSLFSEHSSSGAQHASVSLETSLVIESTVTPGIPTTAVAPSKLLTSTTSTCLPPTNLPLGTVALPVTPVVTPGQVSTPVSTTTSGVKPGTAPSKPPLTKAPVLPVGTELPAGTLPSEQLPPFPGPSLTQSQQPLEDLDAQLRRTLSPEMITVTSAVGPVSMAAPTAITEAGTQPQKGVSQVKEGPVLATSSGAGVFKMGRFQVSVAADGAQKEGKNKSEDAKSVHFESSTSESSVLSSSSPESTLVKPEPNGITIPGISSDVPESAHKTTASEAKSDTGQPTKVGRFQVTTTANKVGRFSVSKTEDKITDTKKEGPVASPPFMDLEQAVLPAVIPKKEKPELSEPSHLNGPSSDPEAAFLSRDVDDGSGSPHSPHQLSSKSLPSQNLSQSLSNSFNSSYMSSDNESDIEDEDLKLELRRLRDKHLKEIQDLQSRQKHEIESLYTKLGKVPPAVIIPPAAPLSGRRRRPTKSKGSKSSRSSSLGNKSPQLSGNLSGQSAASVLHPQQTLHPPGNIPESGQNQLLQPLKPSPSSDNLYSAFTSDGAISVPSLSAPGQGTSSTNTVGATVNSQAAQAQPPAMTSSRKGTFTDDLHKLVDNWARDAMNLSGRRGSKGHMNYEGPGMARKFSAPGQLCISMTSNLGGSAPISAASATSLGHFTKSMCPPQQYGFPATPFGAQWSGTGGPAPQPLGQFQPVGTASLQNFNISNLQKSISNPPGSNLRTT

[15] = biological target: Calcium/calmodulin-dependent protein kinase type II subunit gamma (Homo sapiens) (UniProt Q13555); experiment: Inhibition of wild-type human partial length CAMK2G (R9 to A303 residues) expressed in Escherichia coli BL21 assessed as residual activity at 1000 nM after 30 mins by Kinomescan method relative to control
Chain of Calcium/calmodulin-dependent protein kinase type II subunit gamma (Homo sapiens) (Q13555 whole entry, the tested form may be a part): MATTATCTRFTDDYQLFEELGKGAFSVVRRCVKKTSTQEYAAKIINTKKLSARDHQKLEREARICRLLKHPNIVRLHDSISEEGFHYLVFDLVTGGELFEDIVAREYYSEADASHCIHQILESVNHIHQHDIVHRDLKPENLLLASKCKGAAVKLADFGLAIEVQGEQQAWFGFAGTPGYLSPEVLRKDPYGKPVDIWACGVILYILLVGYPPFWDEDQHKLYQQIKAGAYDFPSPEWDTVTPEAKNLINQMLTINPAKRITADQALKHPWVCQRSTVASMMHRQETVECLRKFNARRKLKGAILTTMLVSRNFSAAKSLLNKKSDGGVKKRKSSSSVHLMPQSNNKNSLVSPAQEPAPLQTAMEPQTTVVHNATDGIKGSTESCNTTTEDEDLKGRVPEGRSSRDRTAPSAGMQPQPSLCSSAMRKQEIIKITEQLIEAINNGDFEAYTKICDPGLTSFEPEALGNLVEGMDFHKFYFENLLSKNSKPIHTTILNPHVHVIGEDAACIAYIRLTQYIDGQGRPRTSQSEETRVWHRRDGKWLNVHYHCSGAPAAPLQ

[16] = biological target: Tyrosine-protein kinase JAK1 (Homo sapiens) (UniProt P23458); experiment: Inhibition of wild-type human partial length JAK1 JH2 pseudokinase domain (R537 to D855 residues) expressed in HEK293 cells assessed as residual activity at 1000 nM after 30 mins by Kinomescan method relative to control; assay type: cell-based
[17] = biological target: PDGFRA (platelet-derived growth factor receptor alpha) (Homo sapiens, UniProt P16234); experiment: Inhibition of wild-type human partial length PDGFRA (V575 to D1002 residues) expressed in HEK293 cells assessed as residual activity at 1000 nM after 30 mins by Kinomescan method relative to control; assay type: cell-based; details: read-out: Activity
[18] = biological target: Phosphatidylinositol 4,5-bisphosphate 3-kinase catalytic subunit gamma isoform (Homo sapiens) (UniProt P48736); experiment: Inhibition of wild-type human partial length PIK3CG (S144 to A1102 residues) expressed in HEK293 cells assessed as residual activity at 1000 nM after 30 mins by Kinomescan method relative to control; assay type: cell-based
[19] = biological target: Bone morphogenetic protein receptor type-1B (Homo sapiens) (UniProt O00238); experiment: Inhibition of wild-type human partial length BMPR1B (D178 to L502 residues) expressed in HEK293 cells assessed as residual activity at 1000 nM after 30 mins by Kinomescan method relative to control; assay type: cell-based
[20] = biological target: Ribosomal protein S6 kinase beta-1 (Homo sapiens) (UniProt P23443); experiment: Inhibition of wild-type human partial length S6K1 (M1 to S421 residues) expressed in HEK293 cells assessed as residual activity at 1000 nM after 30 mins by Kinomescan method relative to control; assay type: cell-based
[21] = biological target: Misshapen-like kinase 1 (Homo sapiens) (UniProt Q8N4C8); experiment: Inhibition of wild-type human partial length MINK (M1 to K312 residues) expressed in HEK293 cells assessed as residual activity at 1000 nM after 30 mins by Kinomescan method relative to control; assay type: cell-based
Chain of Misshapen-like kinase 1 (Homo sapiens) (Q8N4C8 whole entry, looked up, the tested form may be a part): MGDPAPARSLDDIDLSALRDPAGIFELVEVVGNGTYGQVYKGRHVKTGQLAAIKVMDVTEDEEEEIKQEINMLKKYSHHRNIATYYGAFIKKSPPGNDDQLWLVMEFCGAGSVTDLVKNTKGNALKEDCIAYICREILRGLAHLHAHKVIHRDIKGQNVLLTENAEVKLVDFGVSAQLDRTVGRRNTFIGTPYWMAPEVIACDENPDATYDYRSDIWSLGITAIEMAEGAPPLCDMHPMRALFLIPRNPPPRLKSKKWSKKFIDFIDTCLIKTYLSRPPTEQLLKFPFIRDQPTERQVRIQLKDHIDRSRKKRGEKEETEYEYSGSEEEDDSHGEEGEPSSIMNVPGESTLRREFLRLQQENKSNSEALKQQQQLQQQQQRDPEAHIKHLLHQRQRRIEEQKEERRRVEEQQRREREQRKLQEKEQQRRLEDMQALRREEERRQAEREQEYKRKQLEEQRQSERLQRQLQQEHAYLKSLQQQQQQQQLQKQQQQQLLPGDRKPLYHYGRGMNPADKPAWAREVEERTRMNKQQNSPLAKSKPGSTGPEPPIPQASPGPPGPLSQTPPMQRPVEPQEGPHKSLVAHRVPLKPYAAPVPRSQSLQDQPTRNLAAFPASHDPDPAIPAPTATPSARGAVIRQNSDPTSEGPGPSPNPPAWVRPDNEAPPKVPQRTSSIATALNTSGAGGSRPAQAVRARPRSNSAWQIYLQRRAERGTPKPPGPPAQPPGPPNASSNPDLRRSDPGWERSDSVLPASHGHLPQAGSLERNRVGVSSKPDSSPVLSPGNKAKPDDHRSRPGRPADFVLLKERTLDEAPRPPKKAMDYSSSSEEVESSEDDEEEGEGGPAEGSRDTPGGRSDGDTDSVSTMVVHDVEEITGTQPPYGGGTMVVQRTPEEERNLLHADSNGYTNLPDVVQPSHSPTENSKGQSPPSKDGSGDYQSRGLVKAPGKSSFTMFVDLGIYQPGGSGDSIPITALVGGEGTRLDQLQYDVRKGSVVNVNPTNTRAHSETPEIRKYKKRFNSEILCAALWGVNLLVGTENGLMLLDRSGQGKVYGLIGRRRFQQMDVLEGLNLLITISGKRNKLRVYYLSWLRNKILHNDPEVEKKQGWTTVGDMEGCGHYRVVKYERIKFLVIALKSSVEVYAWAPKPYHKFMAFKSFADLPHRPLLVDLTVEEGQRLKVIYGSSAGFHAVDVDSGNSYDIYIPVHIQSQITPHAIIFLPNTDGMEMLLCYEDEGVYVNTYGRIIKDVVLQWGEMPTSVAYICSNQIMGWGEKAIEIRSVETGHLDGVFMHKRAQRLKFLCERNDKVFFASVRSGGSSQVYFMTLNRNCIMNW

[22] = tested on: Epidermal growth factor receptor (Homo sapiens), P00533 [UNDEFINED MUTATION]; experiment: Inhibition of human partial length EGFR S752-I759del mutant expressed in Escherichia coli BL21 assessed as residual activity at 1000 nM after 30 mins by Kinomescan method relative to control
Procedure, shortened: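 KINOMEscan binding panel of 456 kinases, with the test compound at a single concentration of 1 µM. Read-out is Percent Control.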

COc1cc(OC)c(Cl)c(N2Cc3cnc(Nc4ccc(F)cc4)nc3N(C3CCN(C(=O)/C=C/CN(C)C)CC3)C2=O)c1Cl
Activity [1]: 100% | Activity [2]: 100% | Activity [3]: 89% | Activity [4]: 100% | Activity [5]: 96% | IC50 [6]: 770 pM | Activity [7]: 87% | Activity [8]: 46% | Activity [9]: 100% | Activity [10]: 1.5% | Activity [11]: 38% | Activity [12]: 99% | Activity [13]: 85% | Activity [14]: 59% | Activity [15]: 100% | Activity [16]: 97% | activity at 0.5 h, 1 µM [17]: 62% | Activity [18]: 100% | Activity [19]: 97% | Activity [20]: 92% | Activity [21]: 93% | Activity [22]: 71%
